Columns and labels:
Platelet = assay: Relative potency, ratio of IC50 for drug to IC50 for AZD-6140 for platelet aggregation in human platelet rich plasma; assay type: functional
[1] = Antiplatelet aggregation activity against adenosine diphosphate-induced human platelet rich plasma assessed as inhibition of platelet aggregation by turbidimetric method; assay type: functional; settings: Homo sapiens, Platelet, Plasma
In short: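 Human PRP, prepared by two-step centrifugation and adjusted to 330 000 platelets/μL with PPP. Compound was preincubated 5 min at 37 °C in 0.5% DMSO, then 20 μM ADP was added. OD626 was read kinetically for 15 min at 37 °C with mixing between reads.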

P2Y purinoceptor 12 = P2Y purinoceptor 12 (Homo sapiens, UniProt Q9H244); assay: Displacement of [33P]ADP from human recombinant P2Y12 receptor expressed in CHO cells; assay type: cell-based
In short: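 Washed membranes from CHO cells expressing synthetic human P2Y12, incubated 1 h at room temperature with 0.2 nM 33P-MeSADP in 50 mM Tris/100 mM NaCl/1 mM EDTA. Compound was tested as a 7-point 3-fold series in triplicate. Nonspecific binding was defined with 300 nM 2-MeSADP, followed by filtration.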

Chain of P2Y purinoceptor 12 (Q9H244 whole entry): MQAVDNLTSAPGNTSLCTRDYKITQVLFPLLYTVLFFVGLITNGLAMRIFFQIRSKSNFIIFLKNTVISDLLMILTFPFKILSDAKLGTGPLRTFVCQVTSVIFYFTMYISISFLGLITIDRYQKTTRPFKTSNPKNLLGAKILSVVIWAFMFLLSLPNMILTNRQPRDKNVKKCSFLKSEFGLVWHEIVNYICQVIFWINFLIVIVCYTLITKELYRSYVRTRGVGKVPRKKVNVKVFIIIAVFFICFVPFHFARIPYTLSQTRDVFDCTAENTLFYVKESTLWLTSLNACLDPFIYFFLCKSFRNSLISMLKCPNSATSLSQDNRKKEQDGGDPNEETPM

Row | Compound | IC50 [1] [nM] | Ki (P2Y purinoceptor 12) [nM] | Ratio IC50 (Platelet)
1 | CCCCOC(=O)N1CCN(C(=O)[C@H](CCC(=O)O)NC(=O)c2cc(OC(=O)N(C)C3CCOC3)cc(-c3ccccc3)n2)CC1 (stereo not given in full) | 520 | 1.8 | 0.63
2 | CCCCOC(=O)N1CCN(C(=O)[C@H](CCC(=O)O)NC(=O)c2cc(OCCC3CCCNC3)cc(-c3ccccc3)n2)CC1 (stereo not given in full) | 1000 | 2.5 | 0.67
3 | CCCCOC(=O)N1CCN(C(=O)[C@H](CCC(=O)O)NC(=O)c2cc(OCCC3CCNCC3)cc(-c3ccccc3)n2)CC1 | 460 | 3 | 0.45
4 | CCCCCOC(=O)N1CCN(C(=O)[C@H](CCC(=O)O)NC(=O)c2cc(NC(=O)OCC)cc(-c3ccccc3)n2)CC1 | 9300 | 11 | 15
5 | CCCCCOC(=O)N1CCN(C(=O)[C@H](CCC(=O)O)NC(=O)c2cc(OCCO)cc(-c3ccccc3)n2)CC1 | 12000 | 31 | 10
6 | CCCCCOC(=O)N1CCN(C(=O)[C@H](CCC(=O)O)NC(=O)c2cc(OC(=O)N3CCC(OCC)CC3)cc(-c3ccccc3)n2)CC1 | 590 | 6 | 1.2
7 | CCCCCOC(=O)N1CCN(C(=O)[C@H](CCC(=O)O)NC(=O)c2cc(N3CCC(COCCC)CC3)cc(-c3ccccc3)n2)CC1 | 8900 | 22 | 12
8 | CCCCCOC(=O)N1CCN(C(=O)[C@H](CCC(=O)O)NC(=O)c2cc(CCCCN(C)C)cc(-c3ccccc3)n2)CC1 | 1000 | 3.3 | 1
9 | CCCCCOC(=O)N1CCN(C(=O)[C@H](CCC(=O)O)NC(=O)c2cc(OCC3CCN(S(=O)(=O)CC)CC3)cc(-c3ccccc3)n2)CC1 | 2800 | 7.4 | 1.9

Continued, in another order:

Row | IC50 [1] [nM] | Ki (P2Y purinoceptor 12) [nM] | Compound | Ratio IC50 (Platelet)
10 | 57000 | 87 | CCOC(=O)N1CCN(C(=O)[C@H](CCC(=O)O)NC(=O)c2cc(N(C)CCO)cc(-c3ccccc3)n2)CC1 | 26
11 | 31000 | 94 | CCOC(=O)N1CCN(C(=O)[C@H](CCC(=O)O)NC(=O)c2cc(OCC)cc(-c3ccccc3)n2)CC1 | 44
12 | 4700 | 19 | CCCCCOC(=O)N1CCN(C(=O)[C@H](CCC(=O)O)NC(=O)c2cc(OC3CCN(C(=O)C(F)(F)F)CC3)cc(-c3ccccc3)n2)CC1 | 4.4
13 | 1200 | 2.7 | CCCCOC(=O)N1CCN(C(=O)[C@H](CCC(=O)O)NC(=O)c2cc(N3CCC(NC)CC3)cc(-c3ccccc3)n2)CC1 | 0.86
14 | 8200 | 69 | CCOC(=O)N1CCN(C(=O)[C@H](CCC(=O)O)NC(=O)c2cc(OCCCOC)cc(-c3ccccc3)n2)CC1 | 11
15 | 2000 | 2.5 | CCCCOC(=O)N1CCN(C(=O)[C@H](CCC(=O)O)NC(=O)c2cc(OC3CCN(C)CC3)cc(-c3ccccc3)n2)CC1 | 1.9
16 | 5600 | 4.6 | CCCCCOC(=O)N1CCN(C(=O)[C@H](CCC(=O)O)NC(=O)c2cc(C(=O)NC3CCOCC3)cc(-c3ccccc3)n2)CC1 | 10
17 | 8000 | 7.9 | CCCCCOC(=O)N1CCN(C(=O)[C@H](CCC(=O)O)NC(=O)c2cc(C(=O)NCCOC)cc(-c3ccccc3)n2)CC1 | 18
18 | 1200 | 2.8 | CCCCOC(=O)N1CCN(C(=O)[C@H](CCC(=O)O)NC(=O)c2cc(OC3CCN(C(C)=O)CC3)cc(-c3ccccc3)n2)CC1 | 1.1
19 | 3100 | 3.7 | CCCCCOC(=O)N1CCN(C(=O)[C@H](CCC(=O)O)NC(=O)c2cc(CCC(=O)N3CCOCC3)cc(-c3ccccc3)n2)CC1 | 2.4
20 | 2100 | 12 | CCCCOC(=O)N1CCN(C(=O)[C@H](CCC(=O)O)NC(=O)c2cc(OC3CCN(C(=O)C(F)(F)F)CC3)cc(-c3ccccc3)n2)CC1 | 3.4

— ChEMBL document CHEMBL1157562, “Piperazinyl glutamate pyridines as potent orally bioavailable P2Y12 antagonists for inhibition of platelet aggregation” (J Med Chem, 2010)
